Source: ChEMBL document CHEMBL2434958, “Identification of a novel series of orexin receptor antagonists with a distinct effect on sleep architecture for the treatment of insomnia” (J Med Chem, 2013)

Experiments:
[1] = target: T1, Orexin receptor type 2 (Homo sapiens, UniProt O43614); experiment: Antagonist activity at human OX2 receptor expressed in HEK cells assessed as inhibition of orexin A-induced Ca2+ accumulation after 1 hr by Fluo-4-AM staining-based FLIPR assay; type: functional, cell-based, HEK293
T1 sequence (O43614 whole entry): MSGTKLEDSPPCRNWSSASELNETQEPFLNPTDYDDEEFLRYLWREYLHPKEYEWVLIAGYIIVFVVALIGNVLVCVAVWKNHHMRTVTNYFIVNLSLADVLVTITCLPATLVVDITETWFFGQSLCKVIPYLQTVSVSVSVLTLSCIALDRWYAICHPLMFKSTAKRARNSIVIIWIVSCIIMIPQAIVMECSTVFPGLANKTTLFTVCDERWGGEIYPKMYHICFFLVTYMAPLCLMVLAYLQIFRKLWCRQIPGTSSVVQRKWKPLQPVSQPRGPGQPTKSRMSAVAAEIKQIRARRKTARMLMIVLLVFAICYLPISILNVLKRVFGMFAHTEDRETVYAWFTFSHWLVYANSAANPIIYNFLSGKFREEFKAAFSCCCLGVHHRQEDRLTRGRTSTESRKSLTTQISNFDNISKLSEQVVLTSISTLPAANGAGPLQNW
Outline: (§1)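 Recombinant CHO or HEK cells expressing human OX1R or OX2R, serum-deprived overnight in HEPES buffer pH 7.4 with 1% BSA. Cells were loaded with 2 μM Fluo4-AM plus 0.1 mM probenecid for 1 h. Compound (up to eight concentrations, usually 10⁻⁹–10⁻⁵ M) was added first, then submaximal orexin A 1 h later. Curves run in triplicate; pKi from IC50 by Cheng–Prusoff.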

[2] = target: T2, Orexin/Hypocretin receptor type 1 (Homo sapiens, UniProt O43613); experiment: Antagonist activity at human OX1 receptor expressed in CHO cells assessed as inhibition of orexin A-induced Ca2+ accumulation after 1 hr by Fluo-4-AM staining-based FLIPR assay; type: functional, cell-based; outline: as §1
T2 sequence (O43613 whole entry): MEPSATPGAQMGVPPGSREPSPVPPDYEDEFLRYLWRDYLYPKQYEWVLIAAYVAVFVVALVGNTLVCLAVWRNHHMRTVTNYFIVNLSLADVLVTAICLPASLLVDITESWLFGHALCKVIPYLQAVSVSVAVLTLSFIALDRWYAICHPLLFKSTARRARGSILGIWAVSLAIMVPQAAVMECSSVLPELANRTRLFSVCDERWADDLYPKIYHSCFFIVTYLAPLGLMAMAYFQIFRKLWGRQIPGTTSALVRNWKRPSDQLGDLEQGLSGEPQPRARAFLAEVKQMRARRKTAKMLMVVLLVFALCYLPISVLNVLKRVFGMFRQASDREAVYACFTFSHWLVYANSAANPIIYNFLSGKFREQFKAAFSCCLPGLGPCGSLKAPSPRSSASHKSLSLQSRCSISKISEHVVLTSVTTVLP

[3] = Ratio of drug level in brain to blood in C57BL/6 mouse at 3 mg/kg, po after 15 mins; type: ADME, organism-based; set-up: dose 3 mg/kg, route oral
Outline: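 Male C57BL/6 mice (20–30 g), cassette dosing of up to five compounds plus a reference. Blood and brain collected 15 min post-dose, n = 3. Brain homogenised in 2 mM KH2PO4 and extracted with acetonitrile. LC/MS/MS quantitation; mean brain/blood ratio.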

[4] = Volume of distribution at steady state in C57BL/6 mouse at 1 mg/kg, iv; type: ADME, organism-based; set-up: dose 1 mg/kg, route intravenous; conditions: in vivo, read-out: Vdss
Outline: (§2)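 Cassette PK in male C57BL/6 mice (20–30 g), up to five test compounds plus one reference. Iv 1 mg/kg in NMP/blank plasma 10/90 v/v, 5 mL/kg, saphenous vein. Oral 3 mg/kg suspended in 0.5% w/v carboxymethylcellulose in water/Tween 80 (99.5/0.5), 10 mL/kg gavage. Blood sampled 5 min (iv) or 15 min (po) to 24 h, n = 3 per time point, measured by LC/MS/MS.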

[5] = Cmax in C57BL/6 mouse blood at 3 mg/kg, po; type: ADME, organism-based; set-up: dose 3 mg/kg, route oral; outline: as §2
[6] = Total blood clearance in C57BL/6 mouse at 1 mg/kg, iv; type: ADME, organism-based; set-up: dose 1 mg/kg, route intravenous; outline: as §2
[7] = AUC (infinity) in C57BL/6 mouse blood at 3 mg/kg, po; type: ADME, organism-based; set-up: time infinity, dose 3 mg/kg, route oral; outline: as §2
[8] = Oral bioavailability in C57BL/6 mouse blood at 3 mg/kg; type: ADME, organism-based; outline: as §2

| Structure (SMILES) | Ki [1] [nM] | Ki [2] [nM] | further results |
| --- | --- | --- | --- |
| Cc1cc(C)nc(N2CCC3(CCCN(Cc4c[nH]c5ncccc45)C3=O)CC2)n1 | 16.2 | 1320 | – |
| Cc1cc(C)nc(N2CCC3(CCCN(Cc4c[nH]c5ccccc45)C3=O)CC2)n1 | 6.92 | 661 | – |
| Cc1cc(C)nc(N2CCC3(CCCN(Cc4[nH]nnc4-c4ccccc4)C3=O)CC2)n1 | 1.17 | 708 | – |
| O=C1N(Cc2c[nH]c3ccccc23)CCCC12CCN(c1cnccn1)CC2 | 309 | – | pIC50 ([2]; cho): > 5 |
| O=C1CCCC2(CCN(c3cnc4ccccc4n3)CC2)N1Cc1cccc2[nH]ccc12 | 0.457 | 9.12 | Kp at 0.25 h [3]: 0.2; Vd [4]: 3.1 L/kg; Cmax [5]: 18 nM; clearance [6]: 188 mL/min/kg; AUC(0-inf) [7]: 0.031 µM·h; bioavailability [8]: 5% |
| Cc1cc(C)nc(N2CCC3(CCCN(Cc4nn(C)nc4-c4ccccc4)C3=O)CC2)n1 | 4.57 | 759 | – |
| Cc1cc(C)nc(N2CCC3(CCCC(=O)N3Cc3cccc4[nH]ccc34)CC2)n1 | 0.851 | 372 | – |
| O=C1N(Cc2ccccc2)CCCC12CCN(c1cnc3ccccc3n1)CC2 | 182 | 1550 | – |
| O=C1CCCC2(CCN(c3cnc4ccccc4n3)CC2)N1Cc1c[nH]c2ccccc12 | 69.2 | 275 | – |
| O=C1CCCC2(CCN(c3cnc4ccccc4n3)CC2)N1Cc1ccccc1 | 589 | 1480 | – |
| Cc1cc(C)nc(N2CCC3(CCCN(Cc4cn(C)c5ccccc45)C3=O)CC2)n1 | 20.9 | 1450 | – |
| O=C1CCCC2(CCN(c3nc4ccccc4o3)CC2)N1Cc1cccc2[nH]ccc12 | 3.16 | 18.6 | – |
